# Results taken from ChEMBL document CHEMBL3526060, “Impact of hydrolysis-mediated clearance on the pharmacokinetics of novel anaplastic lymphoma kinase inhibitors” (Drug Metab Dispos, 2013).
# Key:
# [1] = Intrinsic clearance in human liver microsomes at 1 uM by LC-MS/MS analysis in presence of NADPH; type: ADME; conditions: read-out: CLH
# In short: (§1)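 Liver microsomes (0.25 mg/mL protein, 0.1 M phosphate pH 7.4) from mouse, rat, dog or human; substrate 0.1 or 1 µM with 1 mM NADPH (mouse also without). Samples at 0, 10, 20, 30, 40 min into acetonitrile with tolbutamide, centrifuged, LC-MS/MS; CLint = (0.693/t1/2)/microsomal protein concentration.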
# [2] = AUC (0 to infinity) in CD-1 mouse at 2 mg/kg, iv administered as single bolus dose by LC-MS/MS analysis; type: ADME, organism-based; set-up: time infinity, dose 2 mg/kg, route intravenous; conditions: plasma
# In short: (§2)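 Single 2 mg/kg IV bolus via lateral tail vein to male CD-1 mice. Mice euthanized at 0.083–24 h, 3 per time point (27 animals); cardiac-puncture blood into heparin on ice, plasma spun at 4 °C and immediately extracted with acetonitrile/0.1% formic acid plus IS, LC-MS/MS. Noncompartmental CL = Dose/AUC0–inf, t1/2 = 0.693/k, Vss from AUMC/AUC, MRT = Vss/CL.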
# Plasma [3] = experiment: Drug metabolism in CD-1 mouse plasma assessed as hydrolysis metabolite formation rate by LC-MS/MS analysis; type: ADME, cell-free
# In short: (§3)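 Mouse plasma depletion kinetics at 37 °C, substrate range 0.0023–5 µM, up to 3 h; samples quenched into acetonitrile/tolbutamide, LC-MS/MS. CLint per concentration from t1/2; apparent Vmax and Km fitted by nonlinear regression to Michaelis-Menten, formation rate simulated from fit; mean of two replicates.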
# [4] = Half life in CD-1 mouse at 2 mg/kg, iv administered as single bolus dose by LC-MS/MS analysis; type: ADME, organism-based; set-up: dose 2 mg/kg, route intravenous; conditions: in vivo; in short: as §2
# [5] = Intrinsic clearance in CD-1 mouse liver microsomes at 0.1 uM by LC-MS/MS analysis in presence of NADPH; type: ADME; conditions: read-out: CLH; in short: as §1
# Plasma [6] = experiment: Metabolic stability in CD-1 mouse plasma assessed as hydrolysis product M1 [(1s,4s)-4-(2-amino-6-((4-(2-hydroxypropan-2-yl)piperidin-1-yl)methyl)-1H-benzo[d]imidazol-1-yl)-N-isopropylcyclohexanecarboxamide] formation at 5 uM after 20 mins by LC-MS/MS analysis; type: ADME, cell-free
# [7] = Intrinsic clearance in CD-1 mouse liver microsomes at 1 uM by LC-MS/MS analysis in absence of NADPH; type: ADME; conditions: read-out: CLH; in short: as §1
# [8] = Cmax in CD-1 mouse at 100 mg/kg, po administered through gavage by LC-MS/MS analysis; type: ADME, organism-based; set-up: dose 100 mg/kg, route oral; conditions: in vivo
# In short: (§4)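 Male CD-1 mice, fasted overnight, food returned 2 h post-dose; single oral gavage at 20, 50 or 100 mg/kg. Terminal cardiac-puncture blood at 0.25, 0.5, 1, 2, 4, 6, 8, 24 h, 3 mice per time point; heparinized plasma extracted into acetonitrile/formic acid with IS, LC-MS/MS. Noncompartmental analysis: linear trapezoidal AUC extrapolated to infinity, CL/F, F relative to 2 mg/kg IV.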
# [9] = Half life in CD-1 mouse at 50 mg/kg, po administered through gavage by LC-MS/MS analysis; type: ADME, organism-based; set-up: dose 50 mg/kg, route oral; conditions: in vivo; in short: as §4
# [10] = Drug metabolism in CD-1 mouse liver microsomes assessed as hydrolysis metabolite formation rate by LC-MS/MS analysis; type: ADME
# In short: (§5)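 Mouse liver microsomes 0.25 mg/mL in 0.1 M phosphate pH 7.4, with or without 1 mM NADPH, substrate 0.0023–5 µM; sampling to 40 min into acetonitrile/IS, LC-MS/MS depletion. Hydrolysis Vmax/Km solved from no-NADPH incubations, then NADPH-dependent constants; metabolite formation rate simulated from fitted constants; duplicates.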
# [11] = AUC (0 to infinity) in CD-1 mouse at 20 mg/kg, po administered through gavage by LC-MS/MS analysis; type: ADME, organism-based; set-up: time infinity, dose 20 mg/kg, route oral; conditions: plasma; in short: as §4
# [12] = Oral bioavailability in CD-1 mouse at 100 mg/kg administered through gavage by LC-MS/MS analysis relative to 2 mg/kg, iv dose; type: ADME, organism-based; conditions: in vivo; in short: as §4
# [13] = Plasma clearance in CD-1 mouse at 2 mg/kg, iv administered as single bolus dose by LC-MS/MS analysis; type: ADME, organism-based; set-up: dose 2 mg/kg, route intravenous; in short: as §2
# Plasma [14] = experiment: Drug metabolism in CD-1 mouse plasma assessed as maximum intrinsic clearance for hydrolysis metabolite formation by LC-MS/MS analysis; type: ADME, cell-free; in short: as §3
# [15] = Tmax in CD-1 mouse at 20 mg/kg, po administered through gavage by LC-MS/MS analysis; type: ADME, organism-based; set-up: dose 20 mg/kg, route oral; conditions: in vivo; in short: as §4
# [16] = Intrinsic clearance in Sprague-Dawley rat liver microsomes at 1 uM by LC-MS/MS analysis in presence of NADPH; type: ADME; conditions: read-out: CLH; in short: as §1
# [17] = Volume of distribution at steady state in CD-1 mouse at 2 mg/kg, iv administered as single bolus dose by LC-MS/MS analysis; type: ADME, organism-based; set-up: dose 2 mg/kg, route intravenous; conditions: in vivo, read-out: Vdss; in short: as §2
# [18] = Apparent oral clearance in CD-1 mouse at 20 mg/kg, po administered through gavage by LC-MS/MS analysis; type: ADME, organism-based; set-up: dose 20 mg/kg, route oral; conditions: in vivo; in short: as §4
# [19] = Intrinsic clearance in CD-1 mouse liver microsomes at 1 uM by LC-MS/MS analysis in presence of NADPH; type: ADME; conditions: read-out: CLH; in short: as §1
# [20] = Intrinsic clearance in Beagle dog liver microsomes at 1 uM by LC-MS/MS analysis in presence of NADPH; type: ADME, Canis lupus familiaris; conditions: read-out: CLH; in short: as §1
# [21] = Tmax in CD-1 mouse at 50 mg/kg, po administered through gavage by LC-MS/MS analysis; type: ADME, organism-based; set-up: dose 50 mg/kg, route oral; conditions: in vivo; in short: as §4
# [22] = Mean residence time in CD-1 mouse at 2 mg/kg, iv administered as single bolus dose by LC-MS/MS analysis; type: ADME, organism-based; set-up: dose 2 mg/kg, route intravenous; conditions: in vivo; in short: as §2
# Mus musculus = experiment: Oral bioavailability in CD-1 mouse at 50 mg/kg administered through gavage by LC-MS/MS analysis relative to 2 mg/kg, iv dose; type: ADME, organism-based; conditions: in vivo; in short: as §4
# [23] = Oral bioavailability in CD-1 mouse at 20 mg/kg administered through gavage by LC-MS/MS analysis relative to 2 mg/kg, iv dose; type: ADME, organism-based; conditions: in vivo; in short: as §4
# [24] = AUC (0 to infinity) in CD-1 mouse at 100 mg/kg, po administered through gavage by LC-MS/MS analysis; type: ADME, organism-based; set-up: time infinity, dose 100 mg/kg, route oral; conditions: plasma; in short: as §4
# [25] = Apparent oral clearance in CD-1 mouse at 50 mg/kg, po administered through gavage by LC-MS/MS analysis; type: ADME, organism-based; set-up: dose 50 mg/kg, route oral; conditions: in vivo; in short: as §4
# [26] = Apparent oral clearance in CD-1 mouse at 100 mg/kg, po administered through gavage by LC-MS/MS analysis; type: ADME, organism-based; set-up: dose 100 mg/kg, route oral; conditions: in vivo; in short: as §4
# [27] = Fraction unbound in CD-1 mouse liver microsomes after 7 hrs by equilibrium dialysis method; type: ADME
# In short: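 Equilibrium dialysis of 0.25 mg/mL mouse liver microsomes in phosphate buffer against PBS, 7 h at 37 °C, 5% CO2, test compound 0.1, 0.5 or 2 µM, triplicate; LC-MS/MS; fraction unbound = buffer/microsome concentration.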
# [28] = Cmax in CD-1 mouse at 50 mg/kg, po administered through gavage by LC-MS/MS analysis; type: ADME, organism-based; set-up: dose 50 mg/kg, route oral; conditions: in vivo; in short: as §4
# [29] = Drug metabolism in CD-1 mouse NADPH-fortified liver microsomes assessed as hydrolysis metabolite formation rate by LC-MS/MS analysis; type: ADME; in short: as §5
# [30] = Half life in CD-1 mouse at 100 mg/kg, po administered through gavage by LC-MS/MS analysis; type: ADME, organism-based; set-up: dose 100 mg/kg, route oral; conditions: in vivo; in short: as §4
# [31] = In vitro half life in CD-1 mouse plasma at 0.83 uM by LC-MS/MS analysis; type: ADME, cell-free
# In short: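 Screening stability: compound at 0.83 µM in mouse plasma at 37 °C, up to 3 h; timed aliquots quenched into acetonitrile with tolbutamide IS, centrifuged, LC-MS/MS; half-life from depletion, CLint = (0.693/t1/2)/plasma concentration.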
# [32] = Intrinsic clearance in human liver microsomes at 0.1 uM by LC-MS/MS analysis in presence of NADPH; type: ADME; conditions: read-out: CLH; in short: as §1
# [33] = Half life in CD-1 mouse at 20 mg/kg, po administered through gavage by LC-MS/MS analysis; type: ADME, organism-based; set-up: dose 20 mg/kg, route oral; conditions: in vivo; in short: as §4
# [34] = Tmax in CD-1 mouse at 100 mg/kg, po administered through gavage by LC-MS/MS analysis; type: ADME, organism-based; set-up: dose 100 mg/kg, route oral; conditions: in vivo; in short: as §4
# [35] = Intrinsic clearance in Sprague-Dawley rat liver microsomes at 0.1 uM by LC-MS/MS analysis in presence of NADPH; type: ADME; conditions: read-out: CLH; in short: as §1
# [36] = Fraction unbound in CD-1 mouse plasma after 7 hrs by equilibrium dialysis method; type: ADME, cell-free
# In short: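 Mouse plasma pre-treated 20 min with 100 µM DFP to block hydrolysis, spiked at 0.1, 0.5 or 2 µM, equilibrium dialysis against PBS for 7 h at 37 °C, 5% CO2, triplicate; matrix-matched samples extracted with acetonitrile/IS, LC-MS/MS; fu = buffer/plasma concentration.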
# [37] = Cmax in CD-1 mouse at 20 mg/kg, po administered through gavage by LC-MS/MS analysis; type: ADME, organism-based; set-up: dose 20 mg/kg, route oral; conditions: in vivo; in short: as §4
# [38] = AUC (0 to infinity) in CD-1 mouse at 50 mg/kg, po administered through gavage by LC-MS/MS analysis; type: ADME, organism-based; set-up: time infinity, dose 50 mg/kg, route oral; conditions: plasma; in short: as §4
# [39] = Intrinsic clearance in CD-1 mouse liver microsomes at 0.1 uM by LC-MS/MS analysis in absence of NADPH; type: ADME; conditions: read-out: CLH; in short: as §1
smiles,measurement,setting,value
CC(C)NC(=O)[C@H]1CC[C@@H](n2/c(=N/C(=O)c3ccc(F)cc3)[nH]c3ccc(CN4CCC(C(C)(C)O)CC4)cc32)CC1,microsomal CLint at 1 µM,[1],67 µL/min/mg
same,AUC(0-inf),[2],0.627 µM·h
same,Vmax(app),Plasma [3],19.7 pmol/min/mL
same,Km,Plasma [3]; read-out: Km(app),0.276 µM
same,half-life,[4],1.05 h
same,microsomal CLint at 0.1 µM,[5],891 µL/min/mg
same,Drug metabolism,Plasma [6],metabolite_detected
same,microsomal CLint at 1 µM,[7],50 µL/min/mg
same,Cmax,[8],15.2 µM
same,half-life,[9],2.3 h
same,Vmax(app),[10],82 pmol/min/mg
same,Km,[10]; read-out: Km(app),0.0437 µM
same,AUC(0-inf),[11],1.31 µM·h
same,bioavailability,[12],120%
same,clearance,[13],92 mL/min/kg
same,CL,Plasma [14],71.4 uL/min.ml
same,Tmax,[15],0.25 h
same,microsomal CLint at 1 µM,[16],13 µL/min/mg
same,Vd,[17],2.62 L/kg
same,CL/F,[18],437 mL/min/kg
same,microsomal CLint at 1 µM,[19],110 µL/min/mg
same,microsomal CLint at 1 µM,[20],33 µL/min/mg
same,Tmax,[21],1 h
same,MRT,[22],0.474 h
same,F,Mus musculus,151%
same,bioavailability,[23],21.1%
same,AUC(0-inf),[24],37.4 µM·h
same,CL/F,[25],60.8 mL/min/kg
same,CL/F,[26],77.2 mL/min/kg
same,fraction unbound at 7 h,[27],0.76
same,Cmax,[28],10.7 µM
same,Vmax(app),[29],45.4 pmol/min/mg
same,Km,[29]; read-out: Km(app),0.263 µM
same,half-life,[30],2.17 h
same,half-life at 0.83 µM,[31],0.2 h
same,microsomal CLint at 0.1 µM,[32],93 µL/min/mg
same,half-life,[33],1.23 h
same,Tmax,[34],1 h
same,microsomal CLint at 0.1 µM,[35],14 µL/min/mg
same,fraction unbound at 7 h,[36],0.02
same,Cmax,[37],0.782 µM
same,AUC(0-inf),[38],23.7 µM·h
same,microsomal CLint at 0.1 µM,[39],805 µL/min/mg
